In ChEMBL document CHEMBL1127451, “Benzoselenazolinone derivatives designed to be glutathione peroxidase mimetics feature inhibition of cyclooxygenase/5-lipoxygenase pathways and anti-inflammatory activity” (1994):

Experiments:
[1] = In vitro glutathione peroxidase activity at 2*10e-7M using hydrogen peroxide, activity given in percentage of ebselen''s activity; type: functional
[2] = In vitro glutathione peroxidase activity at 2*10e-7M using tert-butyl hydroperoxide, activity given in percentage of ebselen''s activity; type: functional
[3] = Inhibition of spontaneous lipid peroxidation at 10e-5 M in rat brain homogenate
[4] = Inhibition of [Fe(2+)]/ascorbate-induced lipid peroxidation at 10e-5 M in rat brain homogenate
[5] = test system: Rattus norvegicus; assay: Tested for acute anti-inflammatory activity of the antirat serum-induced edema in rats at dose of 30 mg/kg at time interval- 0.5 hr; type: functional
How it was run: (§1)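 Fasted Wistar rats (200–240 g), six per group, receive drug orally in 2% gelatin. One hour later, 0.1 mL rabbit antirat serum is injected subplantar into the hind paw. Paw volume is measured by water plethysmometry at injection and at 0.5, 1, 2, 3 and 4 h. Results are percent inhibition of swelling versus vehicle-treated rats.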

[6] = test system: Rattus norvegicus; assay: Tested for acute anti-inflammatory activity of the antirat serum-induced edema in rats at dose of 30 mg/kg at time interval- 1 hr; type: functional; how it was run: as §1
[7] = test system: Rattus norvegicus; assay: Tested for acute anti-inflammatory activity of the antirat serum-induced edema in rats at dose of 30 mg/kg at time interval- 2 hr; type: functional; how it was run: as §1
[8] = test system: Rattus norvegicus; assay: Tested for acute anti-inflammatory activity of carrageenan-induced foot edema in rats at dose of 100 mg/kg at time interval- 0.5 hr; type: functional
How it was run: (§2)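 Fasted Wistar rats (200–240 g), six per group, receive drug orally in 2% gelatin. One hour later, 0.1 mL 2% carrageenan in […] is injected subplantar into the hind paw. Paw volume is measured by water plethysmometry at injection and at 0.5, 1, 2, 3 and 4 h. Results are percent inhibition of swelling versus vehicle-treated rats.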

[9] = test system: Rattus norvegicus; assay: Tested for acute anti-inflammatory activity of carrageenan-induced foot edema in rats at dose of 100 mg/kg at time interval- 1 hr; type: functional; how it was run: as §2
[10] = test system: Rattus norvegicus; assay: Tested for acute anti-inflammatory activity of carrageenan-induced foot edema in rats at dose of 100 mg/kg at time interval- 3h; type: functional; how it was run: as §2
[11] = test system: Rattus norvegicus; assay: Tested for acute anti-inflammatory activity of carrageenan-induced foot edema in rats at dose of 100 mg/kg at time interval- 4 hr; type: functional; how it was run: as §2
[12] = test system: Rattus norvegicus; assay: Tested for acute anti-inflammatory activity of carrageenan-induced foot edema in rats at dose of 30 mg/kg at time interval- 0.5 hr; type: functional; how it was run: as §2
[13] = test system: Rattus norvegicus; assay: Tested for acute anti-inflammatory activity of carrageenan-induced foot edema in rats at dose of 30 mg/kg at time interval- 1 hr; type: functional; how it was run: as §2
[14] = test system: Rattus norvegicus; assay: Tested for acute anti-inflammatory activity of carrageenan-induced foot edema in rats at dose of 30 mg/kg at time interval- 3h; type: functional; how it was run: as §2
[15] = test system: Rattus norvegicus; assay: Tested for acute anti-inflammatory activity of carrageenan-induced foot edema in rats at dose of 30 mg/kg at time interval- 4 hr; type: functional; how it was run: as §2
[16] = test system: Rattus norvegicus; assay: Tested for acute anti-inflammatory activity of the antirat serum-induced edema in rats at dose of 30 mg/kg at time interval- 3h; type: functional; how it was run: as §1
[17] = test system: Rattus norvegicus; assay: Tested for acute anti-inflammatory activity of the antirat serum-induced edema in rats at dose of 30 mg/kg at time interval- 4 hr; type: functional; how it was run: as §1
[18] = test system: Rattus norvegicus; assay: Tested for acute anti-inflammatory activity of the antirat serum-induced edema in rats at dose of 3 mg/kg at time interval- 1 hr; type: functional; how it was run: as §1
[19] = test system: Rattus norvegicus; assay: Tested for acute anti-inflammatory activity of the antirat serum-induced edema in rats at dose of 3 mg/kg at time interval- 2 hr; type: functional; how it was run: as §1
[20] = test system: Rattus norvegicus; assay: Tested for acute anti-inflammatory activity of the antirat serum-induced edema in rats at dose of 3 mg/kg at time interval- 3h; type: functional; how it was run: as §1
[21] = test system: Rattus norvegicus; assay: Tested for acute anti-inflammatory activity of the antirat serum-induced edema in rats at dose of 3 mg/kg at time interval- 4 hr; type: functional; how it was run: as §1
[22] = test system: Rattus norvegicus; assay: Tested for acute anti-inflammatory activity of carrageenan-induced foot edema in rats at dose of 3 mg/kg at time interval- 0.5 hr; type: functional; how it was run: as §2
[23] = test system: Rattus norvegicus; assay: Tested for acute anti-inflammatory activity of carrageenan-induced foot edema in rats at dose of 3 mg/kg at time interval- 1 hr; type: functional; how it was run: as §2
[24] = test system: Rattus norvegicus; assay: Tested for acute anti-inflammatory activity of carrageenan-induced foot edema in rats at dose of 3 mg/kg at time interval- 2 hr; type: functional; how it was run: as §2
[25] = test system: Rattus norvegicus; assay: Tested for acute anti-inflammatory activity of carrageenan-induced foot edema in rats at dose of 3 mg/kg at time interval- 3h; type: functional; how it was run: as §2
[26] = test system: Rattus norvegicus; assay: Tested for acute anti-inflammatory activity of carrageenan-induced foot edema in rats at dose of 3 mg/kg at time interval- 4 hr; type: functional; how it was run: as §2
[27] = test system: Rattus norvegicus; assay: Tested for acute anti-inflammatory activity of the antirat serum-induced edema in rats at dose of 100 mg/kg at time interval- 0.5 hr; type: functional; how it was run: as §1
[28] = test system: Rattus norvegicus; assay: Tested for acute anti-inflammatory activity of the antirat serum-induced edema in rats at dose of 100 mg/kg at time interval- 1 hr; type: functional; how it was run: as §1
[29] = test system: Rattus norvegicus; assay: Tested for acute anti-inflammatory activity of the antirat serum-induced edema in rats at dose of 100 mg/kg at time interval- 2 hr; type: functional; how it was run: as §1
[30] = test system: Rattus norvegicus; assay: Tested for acute anti-inflammatory activity of the antirat serum-induced edema in rats at dose of 100 mg/kg at time interval- 3h; type: functional; how it was run: as §1
[31] = test system: Rattus norvegicus; assay: Tested for acute anti-inflammatory activity of the antirat serum-induced edema in rats at dose of 100 mg/kg at time interval- 4 hr; type: functional; how it was run: as §1
[32] = test system: Rattus norvegicus; assay: Tested for acute anti-inflammatory activity of carrageenan-induced foot edema in rats at dose of 30 mg/kg at time interval- 2 hr; type: functional; how it was run: as §2
[33] = test system: Rattus norvegicus; assay: Tested for acute anti-inflammatory activity of carrageenan-induced foot edema in rats at dose of 100 mg/kg at time interval- 2 hr; type: functional; how it was run: as §2
[34] = test system: Rattus norvegicus; assay: Tested for acute anti-inflammatory activity of the antirat serum-induced edema in rats at dose of 3 mg/kg at time interval- 0.5 hr; type: functional; how it was run: as §1

## Cn1c(=O)[se]c2cc(C(=O)c3cccnc3)ccc21
[1]
  GSH-Px activity: 0
[2]
  GSH-Px activity: 0
[3]
  inhibition: 4%
[4]
  inhibition: 1%

## CC(C)(Sc1cc(C(C)(C)C)c(O)c(C(C)(C)C)c1)Sc1cc(C(C)(C)C)c(O)c(C(C)(C)C)c1
[2]
  GSH-Px activity: 0

## O=c1[nH]c2ccc(C(O)c3ccccc3)cc2[se]1 (stereo unspecified)
[1]
  GSH-Px activity: 0
[2]
  GSH-Px activity: 10
[3]
  inhibition: -1%
[4]
  inhibition: -1%

## Cc1c(C)c2c(c(C)c1O)CCC(C)(C(=O)O)O2 (stereo unspecified)
[2]
  GSH-Px activity: 0

## O=C(c1cccnc1)c1ccc2[nH]c(=O)[se]c2c1
[1]
  GSH-Px activity: 0
[2]
  GSH-Px activity: 0
[3]
  inhibition: -5%
[4]
  inhibition: -8%

## O=c1c2ccccc2[se]n1-c1ccccc1 [EBSELEN]
[1]
  GSH-Px activity: 100
[2]
  GSH-Px activity: 100
[5]
  inhibition in vivo at 30 mg/kg: -19.6%
[6]
  inhibition in vivo at 30 mg/kg: -3.8%
[7]
  inhibition in vivo at 30 mg/kg: 8.2%
[8]
  inhibition in vivo at 100 mg/kg: -93.6%
[9]
  inhibition in vivo at 100 mg/kg: 26.9%
[10]
  inhibition in vivo at 100 mg/kg: 13.7%
[11]
  inhibition in vivo at 100 mg/kg: 0.6%
[12]
  inhibition in vivo at 30 mg/kg: -54%
[13]
  inhibition in vivo at 30 mg/kg: 47.5%
[14]
  inhibition in vivo at 30 mg/kg: -4.1%
[15]
  inhibition in vivo at 30 mg/kg: -7.5%
[16]
  inhibition in vivo at 30 mg/kg: 3.7%
[17]
  inhibition in vivo at 30 mg/kg: 7.9%
[18]
  inhibition in vivo at 3 mg/kg: 2.3%
[19]
  inhibition in vivo at 3 mg/kg: -1.1%
[20]
  inhibition in vivo at 3 mg/kg: -6.6%
[21]
  inhibition in vivo at 3 mg/kg: -2.6%
[22]
  inhibition in vivo at 3 mg/kg: -63.5%
[23]
  inhibition in vivo at 3 mg/kg: 29.1%
[24]
  inhibition in vivo at 3 mg/kg: 30.3%
[25]
  inhibition in vivo at 3 mg/kg: 21.4%
[26]
  inhibition in vivo at 3 mg/kg: 13.5%
[27]
  inhibition in vivo at 100 mg/kg: 4.9%
[28]
  inhibition in vivo at 100 mg/kg: 15.9%
[29]
  inhibition in vivo at 100 mg/kg: 22%
[30]
  inhibition in vivo at 100 mg/kg: 16.7%
[31]
  inhibition in vivo at 100 mg/kg: 16.3%
[32]
  inhibition in vivo at 30 mg/kg: 10.2%
[33]
  inhibition in vivo at 100 mg/kg: 18.4%
[34]
  inhibition in vivo at 3 mg/kg: -9.8%

## CC(=O)c1ccc(N)c([Se][Se]c2cc(C(C)=O)ccc2N)c1
[1]
  GSH-Px activity: 247
[2]
  GSH-Px activity: 238
[3]
  inhibition: 100%
[4]
  inhibition: 99%

## Nc1ccc(C(O)c2ccccc2)cc1[Se][Se]c1cc(C(O)c2ccccc2)ccc1N (stereo unspecified)
[1]
  GSH-Px activity: 54
[2]
  GSH-Px activity: 245
[3]
  inhibition: 92%
[4]
  inhibition: 97%

## Nc1ccc(C(=O)c2ccc(Cl)cc2)cc1[Se][Se]c1cc(C(=O)c2ccc(Cl)cc2)ccc1N
[1]
  GSH-Px activity: 116
[2]
  GSH-Px activity: 279
[3]
  inhibition: 100%
[4]
  inhibition: 100%

## CN(C)C(=O)Nc1ccc(C(=O)c2ccccc2)cc1[Se][Se]c1cc(C(=O)c2ccccc2)ccc1NC(=O)N(C)C
[1]
  GSH-Px activity: 212
[2]
  GSH-Px activity: 212
[3]
  inhibition: 98%
[4]
  inhibition: 99%

## O=c1[nH]c2ccc(Cc3ccccc3)cc2[se]1
[1]
  GSH-Px activity: 0.7
[2]
  GSH-Px activity: -1
[3]
  inhibition: -6%
[4]
  inhibition: -7%

## CCCC(=O)c1ccc2c(c1)[se]c(=O)n2C
[1]
  GSH-Px activity: 0
[2]
  GSH-Px activity: 0
[3]
  inhibition: 2%
[4]
  inhibition: -3%

## CNc1ccccc1[Se][Se]c1ccccc1NC
[1]
  GSH-Px activity: 325
[2]
  GSH-Px activity: 267
[3]
  inhibition: 52%
[4]
  inhibition: 37%

## CCCC(=O)c1ccc2[nH]c(=O)[se]c2c1
[1]
  GSH-Px activity: 0
[2]
  GSH-Px activity: 0
[3]
  inhibition: -3%
[4]
  inhibition: -2%

## CN(C)C(=O)Nc1ccccc1[Se][Se]c1ccccc1NC(=O)N(C)C
[1]
  GSH-Px activity: 236
[2]
  GSH-Px activity: 178
[3]
  inhibition: 96%
[4]
  inhibition: 97%

## CC(=O)c1ccc2[nH]c(=O)[se]c2c1
[1]
  GSH-Px activity: 0
[2]
  GSH-Px activity: 12
[3]
  inhibition: 1%
[4]
  inhibition: 6%

## Cn1c(=O)[se]c2cc(C(=O)c3ccccc3)ccc21
[1]
  GSH-Px activity: 0
[2]
  GSH-Px activity: 0
[3]
  inhibition: -1%
[4]
  inhibition: -3%

## CNc1ccc(C(=O)c2ccccc2)cc1[Se][Se]c1cc(C(=O)c2ccccc2)ccc1NC
[1]
  GSH-Px activity: 68
[2]
  GSH-Px activity: 298
[3]
  inhibition: 100%
[4]
  inhibition: 100%

## Cn1c(=O)[se]c2cc(C(=O)c3ccc(Cl)cc3)ccc21
[1]
  GSH-Px activity: 0
[2]
  GSH-Px activity: 0
[3]
  inhibition: -3%
[4]
  inhibition: 2%

## Nc1ccc(Cc2ccccc2)cc1[Se][Se]c1cc(Cc2ccccc2)ccc1N
[1]
  GSH-Px activity: 227
[2]
  GSH-Px activity: 242
[3]
  inhibition: 91%
[4]
  inhibition: 97%

## O=C(c1ccc(Cl)cc1)c1ccc2[nH]c(=O)[se]c2c1
[1]
  GSH-Px activity: 0
[2]
  GSH-Px activity: 0
[3]
  inhibition: -5%
[4]
  inhibition: 5%
